How the values were obtained:
Type in all cases: functional
[1] = Percent recovery of compound in rats over 24 hr when administered orally at a dose of 4.3 mg, 4.09(uCi); and activity calculated from bile of rats at time (5-6 h)
Procedure, shortened: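 Adult male Sprague-Dawley rats were fasted overnight, with chow and water otherwise ad libitum. The tritiated proline-4-labelled analogue was given orally in dilute NaHCO3. Bile was collected at timed intervals and urine over 24 h. Aliquots were counted by liquid scintillation, with quench correction by automatic external standardization and a quench curve. Recovery was expressed as percent of the dosed radioactivity.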

Rattus norvegicus [2] = assay: Compound was evaluated for change in blood pressure value in hypertensive rats by peroral administration at a dose of 6.4 mg/kg at 8 hr; settings: route oral
Procedure, shortened: (§1)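 One-clip/two-kidney renal hypertension was induced with a silver clip on the left renal artery, leaving the other kidney intact. Several weeks later, rats were cannulated and those with mean pressure above 160 mmHg were used. Four conscious rats per compound received an oral dose in 0.25% methylcellulose (5 mL/kg), and two received vehicle only. Mean aortic pressure was read before dosing, hourly for 8 h, and at 24 h.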

Rattus norvegicus [3] = assay: Compound was evaluated for its base line value in hypertensive rats by peroral administration at a dose of 6.4 mg/kg; settings: route oral; procedure, shortened: as §1
Rattus norvegicus [4] = assay: Compound was evaluated for maximum effect in hypertensive rats by peroral administration at a dose of 6.4 mg/kg; settings: route oral; procedure, shortened: as §1
Rattus norvegicus [5] = assay: Compound was evaluated for itschange in blood pressure value on hypertensive rats by peroral administration at a dose of 3.0 mg/kgat 4 hr; settings: dose 3 mg/kg; route oral; procedure, shortened: as §1
Rattus norvegicus [6] = assay: Compound was evaluated for its base line value on hypertensive rats by peroral administration at a dose of 3.0 mg/kg; settings: route oral
Rattus norvegicus [7] = assay: Compound was evaluated for its maximum effect value on hypertensive rats by peroral administration at a dose of 3.0 mg/kg; settings: route oral
Rattus norvegicus [8] = assay: Compound was evaluated for itschange in blood pressure value on hypertensive rats by peroral administration at a dose of 30 mg/kg at 8 hr; settings: route oral
Rattus norvegicus [9] = assay: Compound was evaluated for its base line value on hypertensive rats by peroral administration at a dose of 30 mg/kg; settings: route oral
Rattus norvegicus [10] = assay: Compound was evaluated for its maximum effect value on hypertensive rats by peroral administration at a dose of 30 mg/kg; settings: route oral
Rattus norvegicus [11] = assay: Compound was evaluated for change in blood pressure in hypertensive rats by peroral administration at a dose of 3.0 mg/kg at 1 hr; settings: route oral
Rattus norvegicus [12] = assay: Compound was evaluated for maximum effect in hypertensive rats by peroral administration at a dose of 3.0 mg/kg; settings: route oral

Compound [3H]C1CC(C(=O)O)N(C(=O)CCC(=O)C(Cc2ccccc2)NC(=O)C(CCCCN)NC(=O)C2CCC2)C1 (configuration not stated) has a Recovered radioactivity [1] of 1.42%.
For CC(CC(=O)C(Cc1ccccc1)NC(=O)C(CCCCN)NC(=O)C1CCC1)C(=O)N1CCCC1C(=O)O.O=C(O)C(F)(F)F (configuration not stated), the “Mean aortic blood pressure” value (Rattus norvegicus [2]) was -5 mmHg, the “Mean aortic blood pressure” value (Rattus norvegicus [3]) was 186 mmHg and the “Mean aortic blood pressure” value (Rattus norvegicus [4]) was 181 mmHg.
In the case of NCCCCC(NC(=O)C1CCC1)C(=O)NC(Cc1ccccc1)C(=O)CCC(=O)N1CCCC1C(=O)O.O=C(O)C(F)(F)F (configuration not stated), the “Mean aortic blood pressure” value (Rattus norvegicus [5]) is reported as -22 mmHg, the “Mean aortic blood pressure” value (Rattus norvegicus [6]) is reported as 195 mmHg and the “Mean aortic blood pressure” value (Rattus norvegicus [7]) is reported as 173 mmHg.
With O=C(N[C@@H](Cc1ccccc1)C(=O)CCC(=O)N1CCC[C@H]1C(=O)O)c1ccccc1 the Mean aortic blood pressure (Rattus norvegicus [8]) was -12 mmHg, the “Mean aortic blood pressure” value (Rattus norvegicus [9]) was 190 mmHg and the “Mean aortic blood pressure” value (Rattus norvegicus [10]) was 178 mmHg.
In the case of C[C@H](CS)C(=O)N1CCC[C@H]1C(=O)O [CAPTOPRIL], the Mean aortic blood pressure (Rattus norvegicus [11]) is reported as -93 mmHg and the “Mean aortic blood pressure” value (Rattus norvegicus [12]) is reported as 99 mmHg.

— ChEMBL document CHEMBL1122914, “Synthesis and biological activity of pentapeptide analogues of the potent angiotensin converting enzyme inhibitor 5(S)-benzamido-4-oxo-6-phenylhexanoyl-L-proline” (J Med Chem, 1985)
